The source of these data is ChEMBL document CHEMBL1132244, “Benzodiazepine receptor ligands. 4. Synthesis and pharmacological evaluation of 3-heteroaryl-8-chloropyrazolo[5,1-c][1,2,4] benzotriazine 5-oxides” (J Med Chem, 1999).

In data set [1] the target is GABA-A receptor; anion channel. Briefly: Displacement of [3H]Ro-151788 from GABA-A benzodiazepine receptor of bovine brain membranes. Type of data set: cell membranes, Bos taurus. A digest of the protocol: (§1)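 Washed bovine cerebral cortex membranes, with endogenous GABA removed by Triton X-100/37 °C washes, incubated with ~0.2 nM [3H]Ro15-1788 (Kd 0.60 nM) in 50 mM Tris-citrate pH 7.4 for 90 min at 0 °C, then filtered. Nonspecific binding defined with 10 μM diazepam. Screening at 10 μM; Ki from IC50 by Cheng–Prusoff; five determinations, mean ± SEM.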

Data set [2] has as its target T1, GABA-A receptor; anion channel (Bos taurus) (UniProt P10063+P08220+P20237+P08219+P10064+P22300). Briefly: Percentage inhibition of [3H]Ro-151788 binding to GABA-A benzodiazepine receptor in bovine brain membrane at 10 uM. It is filed as cell membranes. A digest of the protocol: as §1
For data set [3], the system named is Mus musculus. Put plainly: (§2) Anticonvulsant activity against MES-induced hindlimb extension at 100 mg/kg dose. It is filed as functional.
Data set [4] deals with Mus musculus. Briefly: (§3) Anticonvulsant activity against MES-induced hindlimb extension at 30 mg/kg dose. It is filed as functional.
For data set [5], the system named is Mus musculus. Put plainly: (§4) Anticonvulsant activity against MES-induced hindlimb extension at 300 mg/kg dose. Type of data set: functional.
For data set [6], the system named is Mus musculus. Put plainly: Antianxiety activity was measured based on light/dark box thus calculated no of crosses of mice at 100 mg/kg dose. Type of data set: functional. A digest of the protocol: (§5)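 Male Swiss-Webster mice, 22–26 g, dosed orally with drug or 1% CMC vehicle (10 mL/kg), placed 30 min later in the centre of the lit side of a two-compartment light/dark box (60-W bulb 400 mm above the white floor). Time in the lit side and number of crossings counted over 5 min. Student's t-test.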

The subject of data set [7] is Mus musculus. Put plainly: Antianxiety activity was measured based on light/dark box thus calculated no of crosses of mice at 3 mg/kg dose. It is filed as functional. A digest of the protocol: as §5
Data set [8] deals with Mus musculus. Briefly: Antianxiety activity was measured based on light/dark box thus calculated no of crosses of mice at 30 mg/kg dose. Type of data set: functional. A digest of the protocol: as §5
Data set [9] has as its system Mus musculus. The data set is described as §2. Type of data set: organism-based. Also noted: dose 100 mg/kg. Conditions: in vivo. A digest of the protocol: (§6)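 Male Swiss-Webster mice (22–26 g) received drug in 1% CMC (10 mL/kg) 30 min before maximal electroshock through transcorneal electrodes (40 mA, 50 Hz, 0.2 s). The end point was tonic hindlimb extension, and lethality was also noted. The incidence of non-convulsing mice was analysed by χ² test.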

The test system of data set [10] is Mus musculus. Briefly: Muscle relaxant effect measured by rotarod test at 100 mg/Kg dose in mice. It is filed as functional. A digest of the protocol: (§7)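 Motor coordination on the rota rod in male Swiss-Webster mice (22–26 g) after oral dosing in 1% CMC (10 mL/kg), tested 30 min post-dose. Student's t-test.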
Data set [11] relates to Mus musculus. Described as §3. Type of data set: ADME, organism-based. Also on record: dose 30 mg/kg. The settings on record: in vivo. In a few lines:
as §6

Data set [12] relates to Mus musculus. Described as §4. Also on record: dose 300 mg/kg. Conditions: in vivo. Type of data set: ADME, organism-based. In a few lines: as §6
Data set [13] deals with Mus musculus. Put plainly: Muscle relaxant effect measured by rotarod test at 30 mg/Kg dose in mice. Type of data set: functional. In a few lines: as §7
For orientation: In the rotarod test animals must keep their balance on a rotating rod.

Data set [14] relates to Mus musculus. Briefly: Muscle relaxant effect measured by rotarod test at 300 mg/Kg dose in mice. Type of data set: functional. A digest of the protocol: as §7
The subject of data set [15] is Mus musculus. Briefly: Antianxiety activity was measured based on light/dark box thus calculated % time in light of mice at 100 mg/kg dose. It is filed as functional. A digest of the protocol:
as §5

The subject of data set [16] is Mus musculus. Briefly: Antianxiety activity was measured based on light/dark box thus calculated % time in light of mice at 3 mg/kg dose. It is filed as functional. In a few lines:
as §5

Data set [17] relates to Mus musculus. Briefly: Anticonvulsant activity against PTZ induced atacks at 100 mg/kg dose. It is filed as functional.
For data set [18], the system named is Mus musculus. Put plainly: Anticonvulsant activity against PTZ induced atacks at 300 mg/kg dose. It is filed as functional.
Data set [19] has as its target T1, GABA-A receptor; anion channel (Bos taurus). Put plainly: The GABA ratio (GR) = IC50 compound + 10 uM GABA, performed in five independent experiments was calculated for the compound. Type of data set: protein-complex assay. A digest of the protocol: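 [3H]Ro15-1788 displacement from GABA-depleted bovine cortex membranes (0.2 nM ligand, 90 min, 0 °C, Tris-citrate pH 7.4). IC50 measured without and with 10 μM GABA and the ratio taken; five independent experiments.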

The subject of data set [20] is Mus musculus. Put plainly: Antianxiety activity was measured based on light/dark box thus calculated % time in light of mice at 10 mg/kg dose. It is filed as functional. In a few lines: as §5
In data set [21] the test system is Mus musculus. Put plainly: Antianxiety activity was measured based on light/dark box thus calculated % time in light of mice at 30 mg/kg dose. It is filed as functional. In a few lines: as §5
Data set [22] deals with Mus musculus. Put plainly: Anticonvulsant activity against PTZ induced atacks at 30 mg/kg dose. It is filed as functional.
Data set [23] deals with Mus musculus. Put plainly: Antianxiety activity was measured based on light/dark box thus calculated no of crosses of mice at 10 mg/kg dose. Type of data set: functional. In a few lines:
as §5

`[O-][n+]1nc2c(-c3cccs3)cnn2c2cc(Cl)ccc21` gave a Ki in [1] of 10.3 nM. Also, the inhibition in data set [2] stood at 82%. Besides, the Extension in [3], in data set [4] and in data set [5] was 0% in each case. For the same compound, the No. of crosses in data set [6] is given as 18.4; in data set [7], 15; in [8], 17.6; in [23] it was 20. The Lethality in [9] was found to be 20%; in [11], 18.2%; in [12] it was 8.3%. For the same compound, the figures for the No. of falls in data set [10], in data set [13] and in data set [14] were 0.08, 0 and 0.2, respectively. Besides, the Time in flight in data set [15] is reported as 114.5%; in [16], 88.9%; in data set [20] it was 122.2%; in data set [21], 11.5%. For the same compound, the Atttacks was 16.6% in [17], 12.5% in data set [18] and 10% in data set [22]. Also, the GR in data set [19] was 1.54.

By Ki is commonly meant the equilibrium dissociation constant of an inhibitor or competing ligand from its target. Higher therefore signals a looser hold on the target. Broadly, the inhibition is how much of the control response was suppressed. The low end stands for a response near the control, the high end for a response far below the control.
